From ChEMBL document CHEMBL1221233, “4''-O-(omega-Quinolylamino-alkylamino)propionyl derivatives of selected macrolides with the activity against the key erythromycin resistant respiratory pathogens” (2010)
Converted amounts (≈) assume the structure as drawn.

Tests used:
Format in all cases: functional
Haemophilus influenzae = assay: Antibacterial activity against Haemophilus influenzae ATCC 49247 by broth microdilution method
Summary of the method: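 MIC by broth microdilution following CLSI guidelines, expressed in units of lg/mL. Twofold dilutions prepared in 96-well plates. H. influenzae grown on Mueller-Hinton chocolate agar before testing.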

Streptococcus pyogenes [1] = assay: Antibacterial activity against constitutive MLS resistance sStreptococcus pyogenes 166 GR-Micro by broth microdilution method
Summary of the method: (§1)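 MIC by CLSI broth microdilution. In the streptococcal medium, 5% horse serum replaced lysed blood. Compounds were tested as two-fold serial dilutions. Strains were first grown on Columbia agar with 5% sheep blood. The MIC was read as the lowest concentration inhibiting growth.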

Staphylococcus aureus [2] = assay: Antibacterial activity against efflux-mediated macrolide-resistance Staphylococcus aureus PK1 by broth microdilution method
Summary of the method: (§2)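 Staphylococci were grown on Mueller-Hinton agar and then tested by CLSI-guideline broth microdilution against two-fold serial dilutions of compound. The result was recorded as the minimum inhibitory concentration.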

Streptococcus pneumoniae [3] = assay: Antibacterial activity against efflux-mediated macrolide-resistance Streptococcus pneumoniae Ci137 by broth microdilution method; summary of the method: as §1
Streptococcus pyogenes [4] = assay: Antibacterial activity against efflux-mediated macrolide-resistance Streptococcus pyogenes 2 Finland by broth microdilution method; summary of the method: as §1
Staphylococcus aureus [5] = assay: Antibacterial activity against inducible resistance to macrolide, licosamide and streptogramin Staphylococcus aureus 90256 by broth microdilution method; summary of the method: as §2
Streptococcus pneumoniae [6] = assay: Antibacterial activity against inducible resistance to macrolide and constitutive resistance to lincosamide Streptococcus pneumoniae 134 GR M by broth microdilution method; summary of the method: as §1
Streptococcus pneumoniae [7] = assay: Antibacterial activity against constitutive MLS resistance Streptococcus pneumoniae 58 by broth microdilution method; summary of the method: as §1

SMILES | MIC (Haemophilus influenzae) [µg/mL] | MIC (Streptococcus pyogenes [1]) [µg/mL] | MIC (Staphylococcus aureus [2]) [µg/mL] | MIC (Streptococcus pneumoniae [3]) [µg/mL] | MIC (Streptococcus pyogenes [4]) [µg/mL] | MIC (Staphylococcus aureus [5]) [µg/mL] | MIC (Streptococcus pneumoniae [6]) [µg/mL] | MIC (Streptococcus pneumoniae [7]) [µg/mL]
CC[C@H]1OC(=O)[C@H](C)[C@@H](O[C@H]2C[C@@](C)(OC)[C@@H](OC(=O)CCNCCNc3cc4c(cc3F)c(=O)c(C(=O)O)cn4C3CC3)[C@H](C)O2)[C@H](C)[C@@H](O[C@@H]2O[C@H](C)C[C@H](N(C)C)[C@H]2O)[C@](C)(O)C[C@@H](C)CN(C)[C@H](C)[C@H]2OC(=O)O[C@@]21C | 2 (≈ 1.76 µM) | ≤ 0.125 | 0.25 (≈ 0.22 µM) | ≤ 0.125 | ≤ 0.125 | 1 (≈ 0.882 µM) | ≤ 0.125 | ≤ 0.125
CC[C@H]1OC(=O)[C@H](C)[C@@H](O[C@H]2C[C@@](C)(OC)[C@@H](OC(=O)CCNCCNc3ccc4c(=O)c(C(=O)O)cn(C)c4c3)[C@H](C)O2)[C@H](C)[C@@H](O[C@@H]2O[C@H](C)C[C@H](N(C)C)[C@H]2O)[C@](C)(O)C[C@@H](C)NC(=O)[C@H](C)[C@@H](O)[C@]1(C)O | 16 (≈ 15 µM) | 0.5 (≈ 0.47 µM) | 4 (≈ 3.76 µM) | 1 (≈ 0.94 µM) | 2 (≈ 1.88 µM) | 32 (≈ 30.1 µM) | 1 (≈ 0.94 µM) | 1 (≈ 0.94 µM)
CC[C@H]1OC(=O)[C@H](C)[C@@H](O[C@H]2C[C@@](C)(OC)[C@@H](OC(=O)CCNCCNc3cc4c(=O)c(C(=O)O)cn(C5CC5)c4cc3Cl)[C@H](C)O2)[C@H](C)[C@@H](O[C@@H]2O[C@H](C)C[C@H](N(C)C)[C@H]2O)[C@](C)(O)C[C@@H](C)CN(C)[C@H](C)[C@@H](O)[C@]1(C)O | 1 (≈ 0.889 µM) | ≤ 0.125 | 0.25 (≈ 0.222 µM) | ≤ 0.125 | ≤ 0.125 | 0.5 (≈ 0.445 µM) | ≤ 0.125 | ≤ 0.125
CC[C@H]1OC(=O)[C@H](C)[C@@H](O[C@H]2C[C@@](C)(OC)[C@@H](OC(=O)CCNCCCNc3cc4c(cc3F)c(=O)c(C(=O)O)cn4C3CC3)[C@H](C)O2)[C@H](C)[C@@H](O[C@@H]2O[C@H](C)C[C@H](N(C)C)[C@H]2O)[C@](C)(O)C[C@@H](C)C(=O)[C@H](C)[C@@H](O)[C@]1(C)O | 8 (≈ 7.22 µM) | 2 (≈ 1.81 µM) | 1 (≈ 0.903 µM) | ≤ 0.125 | ≤ 0.125 | 64 (≈ 57.8 µM) | 2 (≈ 1.81 µM) | 0.25 (≈ 0.226 µM)
CC[C@H]1OC(=O)[C@H](C)[C@@H](O[C@H]2C[C@@](C)(OC)[C@@H](OC(=O)CCNCCNc3cc4c(=O)c(C(=O)O)cn(C5CC5)c4cc3Cl)[C@H](C)O2)[C@H](C)[C@@H](O[C@@H]2O[C@H](C)C[C@H](N(C)C)[C@H]2O)[C@](C)(O)C[C@@H](C)C(=O)[C@H](C)[C@@H](O)[C@]1(C)O | 2 (≈ 1.8 µM) | ≤ 0.125 | 0.5 (≈ 0.451 µM) | ≤ 0.125 | ≤ 0.125 | 4 (≈ 3.6 µM) | ≤ 0.125 | ≤ 0.125
CC[C@H]1OC(=O)[C@H](C)[C@@H](O[C@H]2C[C@@](C)(OC)[C@@H](OC(=O)CCNCCNc3ccc4c(=O)c(C(=O)O)cn(C)c4c3)[C@H](C)O2)[C@H](C)[C@@H](O[C@@H]2O[C@H](C)C[C@H](N(C)C)[C@H]2O)[C@](C)(O)C[C@@H](C)C(=O)[C@H](C)[C@@H](O)[C@]1(C)O | 8 (≈ 7.62 µM) | ≤ 0.125 | 1 (≈ 0.953 µM) | ≤ 0.125 | 1 (≈ 0.953 µM) | 4 (≈ 3.81 µM) | ≤ 0.125 | ≤ 0.125
CC[C@H]1OC(=O)[C@H](C)[C@@H](O[C@H]2C[C@@](C)(OC)[C@@H](OC(=O)CCNCCNc3ccc4c(=O)c(C(=O)O)cn(CC)c4c3)[C@H](C)O2)[C@H](C)[C@@H](O[C@@H]2O[C@H](C)C[C@H](N(C)C)[C@H]2O)[C@](C)(O)C[C@@H](C)C(=O)[C@H](C)[C@@H](O)[C@]1(C)O | 2 (≈ 1.88 µM) | ≤ 0.125 | 0.5 (≈ 0.47 µM) | ≤ 0.125 | ≤ 0.125 | 1 (≈ 0.94 µM) | ≤ 0.125 | ≤ 0.125
